Here are results for one molecule from article PMC10610910 (Science Advances, 2023).

The nature of one data set: SEC-SAXS of free HSF2BP. In kind it is physicochemical. The gist of the method:
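Free HSF2BP was loaded at 6 mg/ml onto a BIOSEC 3 column in 25 mM tris-HCl pH 7.5, 250 mM NaCl, 5 mM β-mercaptoethanol, with synchrotron scattering recorded every second during elution. Curves across the elution peak were summed. P(r) was derived so that its Fourier transform fits the SAXS curve.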

Data set [1] can be described thus: SEC-MALS molecular mass / oligomeric state. The class given is physicochemical. The conditions noted are these: 25 mM tris-HCl pH 7.5, 250 mM NaCl, 5 mM β-mercaptoethanol, n = 2. In general terms: Size exclusion chromatography separates by hydrodynamic size, large species first.
In data set [2] the target is T1, HSF2BP (Homo sapiens, UniProt O75031).
T1 sequence (O75031 1-334): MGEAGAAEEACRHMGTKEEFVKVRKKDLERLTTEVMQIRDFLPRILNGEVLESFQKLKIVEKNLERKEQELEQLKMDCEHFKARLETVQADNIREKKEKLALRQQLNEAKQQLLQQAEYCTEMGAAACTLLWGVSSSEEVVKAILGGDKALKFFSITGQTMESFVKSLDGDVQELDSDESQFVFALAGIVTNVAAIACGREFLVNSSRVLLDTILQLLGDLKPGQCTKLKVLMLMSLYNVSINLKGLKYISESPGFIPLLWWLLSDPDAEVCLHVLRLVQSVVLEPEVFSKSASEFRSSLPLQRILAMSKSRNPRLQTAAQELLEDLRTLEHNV
Kind of data set: Scanning force microscopy. The class given is physicochemical. The conditions noted are these: SFM on mica, in air; HSF2BP at 12 nM. The essentials: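 HSF2BP was diluted 10,000-fold to 12 nM in 25 mM tris-HCl pH 7.5, 250 mM NaCl, 5 mM β-mercaptoethanol. It was deposited for 30 s on freshly cleaved mica, rinsed with water, dried under filtered air, and imaged in air by SFM. Particle volume distributions were obtained by kernel density analysis.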

The test system of data set [3] is interstrand crosslink repair (pICL) in Xenopus egg extract. To be noted: Xenopus and human HSF2BP, ref [24]; cited from earlier work.
For a further data set, the system named is endogenous Xenopus BRCA2. The conditions noted are these: Xenopus egg extract; ref [24]; cited from earlier work.
Data set [4] has as its target T1, HSF2BP. Description: Mass photometry. In kind it is physicochemical. The conditions noted are these: 25-100 nM.
The next data set relates to DNA. To be noted: ref [23]; cited from earlier work.
Another data set concerns HeLa cells. In kind it is cell-based, human. To be noted: HeLa stably producing the protein; MMC, cisplatin, talazoparib. The essentials: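 HeLa cells in DMEM with 10% fetal calf serum were stably co-transfected (PiggyBac) with GFP-HSF2BP and/or Flag-BRME1 variants, then selected with puromycin (1.5 μg/ml) and G418 (800 μg/ml) for 8 days; mixed populations were used. Seeded 100–1000 cells/well in technical duplicates, drugs added next day: MMC 2 h, cisplatin or talazoparib overnight. Coomassie-stained colonies counted on day 10.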

B1: HSF2BP: human HSF2BP, full-length wild type; GFP-HSF2BP in HeLa cells (protein)
chain: T1 sequence (O75031 1-334)
modifications: left off: His6, end not stated, cleaved
The molecule B1 showed a maximal distance in the data set “SEC-SAXS of free HSF2BP” (P(r)) of 250 Å. Further, in the data set “SEC-SAXS of free HSF2BP” (protein ~50 to 60 μM, pH 7.5, 293.15 K), the “molar mass (I(0))” value is listed as 156 ± 21 kDa. The apparent molar mass in data set [1] is listed as 136 ± 7 kDa. Besides, in the data set with HSF2BP [2], the “particle volume, larger peak” value is approximately 190 nm^3 and the “particle volume, smaller peak” value is “around 95 nm^3”. In addition, the “effect on crosslink repair, in words” value in data set [3] is “inhibit replication-dependent restoration of the genetic information at the crosslink”. For the same molecule, the “effect on BRCA2, in words” value in the data set on endogenous Xenopus BRCA2 is “leads to DNA crosslink-dependent proteasomal degradation of BRCA2”. Further, the “effect on / state of HSF2BP oligomers, in words” value with HSF2BP [4] is “at 25 nM, it is a mix of dimers and tetramers”. Besides, the “affinity for DNA, in words” value in the data set with DNA is listed as “no detectable affinity for DNA”. The “effect on cell resistance to DNA damage, in words” value with HeLa cells is “sensitized cells to DNA damage”.
